Assay outcomes deposited in PubChem BioAssay by Johns Hopkins Ion Channel Center.
This is a sample that favours compounds with a hit; in the whole collection about 3.7% have one here.
KCNK9 inh = KCNK9 potassium channel inhibitors, primary screen, HEK293 cells, thallium flux. B-score at 10 µM. Potassium channel subfamily K member 9 (Homo sapiens), Q9NPC2. FluxOR thallium flux fluorescence; stronger effect = lower value. 310,000 tested, 1.2% active;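 active = ratio B-score over 3 SD below the library mean, with starting fluorescence within 5 SD of its mean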;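 also: negative B-score means less thallium flux so channel inhibition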
Target sequence (Q9NPC2 whole entry, looked up): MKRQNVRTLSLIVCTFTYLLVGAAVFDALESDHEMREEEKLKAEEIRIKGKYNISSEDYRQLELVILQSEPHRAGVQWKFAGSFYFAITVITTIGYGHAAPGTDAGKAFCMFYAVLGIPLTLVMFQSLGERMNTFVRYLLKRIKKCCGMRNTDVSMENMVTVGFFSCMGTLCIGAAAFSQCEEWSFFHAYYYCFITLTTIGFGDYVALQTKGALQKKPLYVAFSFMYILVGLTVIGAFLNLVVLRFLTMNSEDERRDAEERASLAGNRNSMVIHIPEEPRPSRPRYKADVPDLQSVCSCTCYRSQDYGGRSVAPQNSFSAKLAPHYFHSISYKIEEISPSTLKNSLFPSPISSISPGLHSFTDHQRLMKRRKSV
KCNQ1 block = inhibitors of human KCNQ1 channel, primary screen, cell-based, thallium flux, high-throughput | Potassium voltage-gated channel subfamily KQT member 1 (Homo sapiens), P51787 | CHO-K1 KCNQ1, FluxOR thallium flux fluorescence; stronger effect = higher value | B-score at 10 µM | 310,000 tested, 1.3% active;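 active = compounds whose thallium flux B-score, printed positive for inhibition, exceeds three library SD while starting fluorescence stays within three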;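 also: channel opened by potassium depolarization with thallium stimulus after 20 min compound exposure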
KCNK3 block = human KCNK3 channel inhibitors, primary screen, CHO cells, FluxOR thallium flux, B-score; FluxOR fluorescence; stronger effect = lower value; 340,000 tested, 0.84% active; Potassium channel subfamily K member 3 (Homo sapiens), O14649; B-score at 10 µM;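 active = B-score under library mean minus 4 SD, starting fluorescence ratio at most library mean plus 5 SD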;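 also: more negative B-score means stronger inhibition of thallium flux through KCNK3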
hERG rescue = hERG rescue from dofetilide block, primary screen, cell-based, CHO-hERG, FluxOR thallium flux, dofetilide IC70 | dofetilide IC70 present | AID 1511, 2009 | 310,000 tested, 0.51% active | activation (rescue from dofetilide block), less the hit threshold, % at 10 µM;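 active = activation above the mean of controls blocked by dofetilide plus 5 SD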;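 also: thallium influx through hERG after potassium depolarization seen as dye fluorescence rise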
Kir21 inh = inhibitors of mouse Kir2.1 inward-rectifier potassium channel | HEK293-Kir2.1, FluxOR thallium flux fluorescence; stronger effect = lower value | B-score at 10 µM | 310,000 tested, 0.85% active | AID 1672, 2009 | Inward rectifier potassium channel 2 (Mus musculus), P35561;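 active = fluorescence ratio B-score at or below minus 3 SD of library scores, with starting-brightness B-score within 2 SD, cut at about -4.2 in these data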;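 also: channel flux triggered by added potassium and thallium sulfate stimulus; B-score of peak minus minimum fluorescence over baseline after thallium stimulus; more negative B-score means stronger Kir2.1 block with less thallium influx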
KCNQ1 act = potentiators or activators of KCNQ1 channel, primary screen, cell-based, thallium flux, high-throughput | B-score at 10 µM | CHO-K1 KCNQ1, thallium flux FluxOR fluorescence; stronger effect = higher value | AID 2648, 2010 | Potassium voltage-gated channel subfamily KQT member 1 (Homo sapiens), P51787 | 310,000 tested, 0.35% active;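 active = fluorescence ratio B-score, a plate-corrected score, at least three library SD, with initial intensity B-score within 5 SD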
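Medium – assay buffer, equal DMSO in all wells · Material – CHO-K1 cell line with stable KCNQ1 potassium channel expression · Signal – kinetic FluxOR thallium fluorescence, 10-s 1-Hz baseline, 110-s post-stimulus read · Compound – single concentration per compound, DMSO matched to controls · Schedule – 37 °C overnight plating, 90-min dark dye load, 20-min compound pretreatment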
Large screens that a line does not name were inactive.

Oc1c(Br)cc(Cl)cc1C=Nc1ccccc1Br	hERG rescue 11, KCNQ1 act 8
CCN(Cc1ccccc1)S(=O)(=O)c1ccc(C(=O)N(CCCN(C)C)c2nc3cc4c(cc3s2)OCCO4)cc1	KCNQ1 block 7
CC1=C(C)/C(=N\OS(=O)(=O)c2ccccc2)C=CC1=O	Kir21 inh -11
Cc1cc(C)cc(NC(=O)N2CCNC(=O)C2CC(=O)Nc2cc(Cl)ccc2Cl)c1 (configuration not stated)	none
FC(F)(F)c1cnc2c(c1)[nH]c(=S)n2-c1ccc(Cl)cc1	hERG rescue 5.5
CCN(C(=O)COC(=O)C(Cc1ccccc1)N1C(=O)c2ccccc2C1=O)C1CCS(=O)(=O)C1 (configuration not stated)	KCNQ1 act 8
Cc1cccc(CN2C(=O)/C(=C\c3ccc(C(=O)NCCCN4CCN(C)CC4)cc3)Oc3ccccc32)c1	none
Cn1c(-c2ccccc2)cnc1NCc1ccc(F)cc1	Kir21 inh -4.89
O=C(NC(=S)Nc1ccccc1N1CCCCC1)c1ccco1	hERG rescue 14.2
CC1CCc2c(sc3ncnc(SCC(=O)Nc4ccc(C(=O)O)cc4)c23)C1 (configuration not stated)	none
C/C(CC(=O)Nc1ccc(N(C)C)cc1)=N\NC(=O)c1ccc(C(C)(C)C)cc1	none
CCOc1ccc(Br)cc1S(=O)(=O)Nc1ccc(C(=O)Nc2ccc(C)cc2)cc1	KCNK9 inh -7.1
N#Cc1nc(Cc2cccc3ccccc23)oc1N1CCCCC1	KCNQ1 block 6
CCCCn1c(NCc2ccccc2O)nc2ccccc21	none
CN1CCN(c2oc(Cc3cccc4ccccc34)nc2C#N)CC1	none
CCN(CC)Cc1ccccc1CNC(=O)c1cccc(S(=O)(=O)Nc2ccc3c(c2)OCO3)c1	KCNK3 block -9.3 (no result: KCNK9 inh, KCNQ1 block, hERG rescue, Kir21 inh, KCNQ1 act)
CN(NS(=O)(=O)c1ccc(Cl)cc1)c1nc(C(F)(F)F)nc2ccccc12	KCNK9 inh -7.6
COc1ccccc1CNCC(c1ccccc1)c1ccccc1	Kir21 inh -8.5
O=C(Nc1cccc(Br)c1)c1ccc(OC2CSC2)cc1	none (no result: KCNK3 block)
Oc1ccc2ccccc2c1/C=N/Nc1nnc(-c2ncc[nH]2)c2ccccc12	KCNQ1 block 8
Cc1nnc(NC(=O)C2CCN(S(=O)(=O)c3cc([N+](=O)[O-])ccc3Cl)CC2)o1	none (no result: KCNK9 inh, KCNQ1 block, hERG rescue, Kir21 inh, KCNQ1 act)
O=C(Nc1ccccc1Cc1ccccc1)c1ccccc1NS(=O)(=O)c1ccc(Cl)s1	KCNQ1 block 8
O=C(N/N=C/c1sc(N2CCOCC2)nc1-c1ccccc1)c1cccc(S(=O)(=O)N2CCCC2)c1	KCNQ1 block 6
CCCN1C(=O)c2ccccc2NC1c1ccc(O)c(OCC)c1 (configuration not stated)	none
CCCC(=O)Nc1c2c(nc3ccccc13)N(c1ccccc1)CC2	KCNK3 block -9.28
COc1ccc(N2CCN(C(=O)C(=O)c3c(C)n(C)c4ccccc34)CC2)cc1	none
Cc1c(C(=O)/C=C/N(C)C)nnn1-c1ccc(Cl)cc1C#N	none
COc1cc([N+](=O)[O-])ccc1NC(=S)Nc1cc(C(=O)OC(C)C)cc(C(=O)OC(C)C)c1	KCNQ1 block 6
O=C(CBr)Nc1c2c(nn1-c1ccccc1)CSC2	none
O=C(Nc1ncc([N+](=O)[O-])s1)c1ccccc1Br	KCNQ1 block 8
CN(CC(=O)Nc1ccccc1Cl)CC(=O)Nc1c(F)cccc1F	hERG rescue 5.2
Cc1cccc(NC(=S)NCC(C)CSc2ccc(Cl)cc2)c1 (configuration not stated)	KCNQ1 block 9
CCOc1ccccc1N1CCN(C(=O)c2cc(-c3cc(OC)ccc3OC)nc3ccccc23)CC1	KCNQ1 block 6
Cc1nc2c(o1)C(=O)c1ccccc1C2=Nc1ccccc1	none (no result: KCNK9 inh, KCNQ1 block, hERG rescue, Kir21 inh, KCNQ1 act)
NNC(=S)NC1CCCCCCCCCCC1	KCNQ1 block 8
O=S(=O)(c1ccc2ccccc2c1)N1CCN=C1SCc1cccnc1	Kir21 inh -5
CC(C)CN1CC(COCc2ccccc2)Oc2ccccc2S1(=O)=O (configuration not stated)	none (no result: KCNK9 inh, KCNQ1 block, hERG rescue, Kir21 inh, KCNQ1 act)
CSc1ccc(CN(C)C(C)C(=O)NCc2ccccc2)cc1 (configuration not stated)	Kir21 inh -9.7
Cc1ccccc1OCCNc1cc(N2CCN(CCO)CC2)ccc1[N+](=O)[O-]	none
C/C=C(\CS(=O)(=O)c1ccccc1)S(=O)(=O)c1ccccc1	none
COC(=O)C(Cc1c[nH]c2ccccc12)NC(=O)c1cccc(S(=O)(=O)N2CCCCC2)c1 (configuration not stated)	none (no result: KCNK9 inh, KCNQ1 block, hERG rescue, Kir21 inh, KCNQ1 act)
O=C(NCCCN1CCOCC1)C(C(=O)NCCCN1CCOCC1)c1ncc(C(F)(F)F)cc1Cl	none
Cc1c(C(=O)Nc2cccc([N+](=O)[O-])c2)sc2ncn(CC(=O)N3CCOCC3)c(=O)c12	none
COc1cc(NC(=O)C2C3CCC(O3)C2C(=O)O)cc(OC)c1 (configuration not stated)	none
O=C(C1CC1)N1CCc2sccc2C1c1ccc(Cl)cc1 (configuration not stated)	KCNQ1 block 6
c1ccc(C(c2ccccc2)N2CCN(c3ccc4ccccc4n3)CC2)cc1	KCNK9 inh -7.8
COc1ccc(CN2CCC(N(CCc3ccccc3)Cc3ccccc3)CC2)c(OC)c1	Kir21 inh -4.7
Fc1ccc(-n2cc(-c3ccccc3)c3c(=S)nc[nH]c32)cc1	KCNQ1 act 10
Cc1ccc(-c2nc(CS(=O)CC(=O)NC3CCC(C)CC3)c(C)o2)cc1 (configuration not stated)	none
O=c1c([N+](=O)[O-])cccn1Cc1cccc(Br)c1	none
CCCOc1ccc(C(C(=O)OCCN(CC)CC)c2ccccc2)cc1 (configuration not stated)	none
Cc1c(CCC(=O)NCCCC(=O)O)c(=O)oc2cc3oc4c(c3cc12)CCCC4	none
O=C(N/N=C/c1ccc(O)cc1O)C(=O)N/N=C/c1ccc(O)cc1O	none
O=C(Cc1ccc(Br)cc1)c1ccc(O)cc1O	KCNK9 inh -8.2
CN(C)S(=O)(=O)N1CCc2ccc(NC(=O)c3ccc(C(F)(F)F)cc3)cc2C1	none
CC[n+]1c(/C=C/c2ccc(OC)c(OC)c2)ccc2ccccc21	none
